Screens as filed in PubChem BioAssay.
ABCB1 inh: ABCB1 efflux pump inhibitors, primary screen, cell-based, multiplex, flow cytometry, ABCG2 counter-screen; ATP-dependent translocase ABCB1 (Homo sapiens), P08183; CCRF-Adr cells, JC-1 efflux; inhibition, % at 6.6 µM; 190,000 tested, 0.067% active; in the data active = inhibition above about 40%;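 also: 0% = vehicle and 100% = reference inhibitor; higher value means more JC-1 retained so stronger ABCB1 efflux block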
Avidin fluor: green autofluorescence of compounds with avidin beads – biophysical, 488/530 nm, flow cytometry, artefact control, profiling panel; compound fluorescence 488/530 nm; active compounds read high; 220,000 tested, 0.38% active; fluorescence (KMESF) at 10 µM; AID 1775, 2009; in the data active = fluorescence above about 47
DTT redox prof: compounds producing H2O2 with reducing agent – biochemical, NIH compound library profiling, artefact control for MLSCN library redox annotation, primary screen | DTT-dependent redox cycling H2O2, phenol red/HRP absorbance; 100% = 100 µM peroxide control, 0% = buffer | activation, % at 10 µM | 200,000 tested, 0.03% active;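 active = activation of at least 50% relative to the plate's high and low controls in the primary single-dose screen; inactive = activation below 50%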;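 also: compound incubated with DTT at 0.8 mM final as the reducing agent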
GSH fluor: compound fluorescence on glutathione beads, profiling panel, artefact control, biophysical, 488/530 nm, flow cytometry; GSH beads flow cytometry, compound fluorescence 488/530 nm; active compounds read high; fluorescence (KMESF) at 10 µM; 190,000 tested, 0.25% active; AID 1776, 2009; in the data active = fluorescence above about 89;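 also: glutathione beads carrying GST-tagged Bcl family fusion proteins plus one bare bead set; values are compound well signal with DMSO vehicle wells as background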
ABCG2 block: ABCG2 efflux pump inhibitors, primary screen, multiplex with ABCB1, IgMXP3 cells, flow cytometry; inhibition, % at 6.6 µM; JC-1 efflux; 190,000 tested, 0.1% active;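 active = inhibition above 80%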;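 also: 0% = DMSO and 100% = nicardipine control wells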
Target sequence (Q9UNQ0 whole entry, looked up): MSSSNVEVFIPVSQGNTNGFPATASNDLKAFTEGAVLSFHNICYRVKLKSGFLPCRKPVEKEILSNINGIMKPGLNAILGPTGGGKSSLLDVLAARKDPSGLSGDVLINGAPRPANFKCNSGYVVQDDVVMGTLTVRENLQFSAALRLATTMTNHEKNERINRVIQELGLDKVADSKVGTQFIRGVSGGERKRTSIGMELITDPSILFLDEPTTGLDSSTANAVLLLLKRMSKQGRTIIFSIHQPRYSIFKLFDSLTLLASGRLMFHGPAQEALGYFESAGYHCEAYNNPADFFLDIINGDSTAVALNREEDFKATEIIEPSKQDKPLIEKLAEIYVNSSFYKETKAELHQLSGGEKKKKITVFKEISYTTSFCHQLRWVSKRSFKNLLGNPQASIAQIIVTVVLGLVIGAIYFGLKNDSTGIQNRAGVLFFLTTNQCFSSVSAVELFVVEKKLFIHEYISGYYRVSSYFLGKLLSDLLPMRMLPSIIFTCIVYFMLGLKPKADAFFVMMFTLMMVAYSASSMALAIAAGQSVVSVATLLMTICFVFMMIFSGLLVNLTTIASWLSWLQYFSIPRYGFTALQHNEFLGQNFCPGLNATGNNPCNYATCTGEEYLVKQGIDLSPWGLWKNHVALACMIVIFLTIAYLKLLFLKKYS
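material = IgMXP3 (ABCG2) plus far-red-tagged CCRF-Adr (ABCB1) cells | amount = 3 million cells/mL, equal mix of both lines | also added = JC-1 transporter substrate | dosing = one concentration, 6.6 µM final | schedule = 10 min at 25 °C | measured by = flow cytometric JC-1 green MFI at 530 nm | read-out basis = percent efflux inhibition, scaled nicardipine 100% to DMSO 0%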
DTT redox conf: confirmation of DTT-dependent redox cycling H2O2 generators | shares compounds with DTT redox prof | phenol red-HRP absorbance | EC50, µM | 60 tested, 40% active | AID 1234;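 active = EC50 under a set limit for hydrogen peroxide production with the reducing agent DTT present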
Numbers without * were called inactive; . = no result given. A selection: hits, their analogues and other compounds. The true share with any hit is near 0.72%.

SMILES	ABCB1 inh	Avidin fluor	DTT redox prof	GSH fluor	ABCG2 block	others
Cc1nn(Cc2ccccc2)c(Cl)c1C(=O)NC1CCCc2ccccc21 (stereo not drawn)	1.6	6	0.2	18	10.8
CC(C)(C)c1nc(NCc2ccc3c(c2)OCO3)c2nnn(Cc3ccccc3Cl)c2n1	0.0	4	4.3	141*	-0.3
NNc1n[nH]c(=S)n1N	.	88*	.	.	.
COc1ccc(C(=O)O/N=C(/C(N)=O)P(=O)(OC(C)C)OC(C)C)cc1	.	3	.	.	.
O=P(O)(O)C#Cc1ccccc1	0.2	9	-1.0	261*	0.4
CC(C)c1ccc(-n2c(O)c(C=NC(CCS(C)=O)C(=O)O)c(=O)[nH]c2=S)cc1 (stereo not drawn)	.	9	.	.	.
CSc1ccc(CN2CCN(C(=O)COc3cccc(C)c3)CC2)cc1	1.2	11	-0.3	14	5.5
CCOC(=O)N1CCC(NC(=O)CCc2nc(C3=CCN(C)CC3)no2)CC1	0.4	166*	2.2	23	7.9
O=C1NC(=O)C2(Cc3ccccc3N3CCCC32)C(=O)N1c1ccccc1 (stereo not drawn)	1.2	54*	-2.7	23	18.8
CCCCCCn1c(=O)c(C(=O)Nc2nnc(C)s2)c(O)c2ccccc21	-1.1	11	-0.5	15	-2.0
CC(=NCc1ccco1)c1c(O)n(-c2ccc(C)cc2)c(=O)[nH]c1=O	.	3	.	.	.
O=C(Cn1cc(C(=O)c2ccccc2)c2ccccc21)NCc1ccco1	-0.6	50*	3.2	20	3.7
CCn1nc(-c2ccccc2)nc2c(=O)n(C)c(=O)nc1-2	0.3	10	139.8*	5	0.1	DTT redox conf=0.9*
CCCCCn1c(=O)c(C(=O)Nc2nc(CC(=O)OCC)cs2)c(O)c2ccccc21	2.0	22	-0.1	96*	-2.4
Cc1onc(-c2c(Cl)cccc2Cl)c1C(=O)Nc1ccc2c(C(F)(F)F)cc(=O)oc2c1	.	7	.	.	.
CCNC(=S)N1CCn2cccc2C1c1cccnc1 (stereo not drawn)	0.1	11	-0.5	14	0.9
CCOP(=O)(OCC)C(O)c1ccccc1 (stereo not drawn)	.	4	.	.	.
Cc1c(CCN)ccc2c1[nH]c1ccccc12	.	5	.	.	.
O=C(c1ccccc1)c1cn(CC(=O)N2CCCc3ccccc32)c2ccccc12	3.8	1	0.3	58	7.9
Cc1n[nH]c(C)c1CCN	0.0	59*	-1.9	16	0.5
Cc1nc2c(=O)n(C)c(=O)nc-2n(C)n1	0.2	5	292.7*	17	-0.2	DTT redox conf=2.76*
Nc1ccccc1N=Cc1c(O)n(CCC2=CCCCC2)c(=O)[nH]c1=O	-0.1	19	1.4	10	0.1
O=c1[nH]c(=O)n(CCC2=CCCCC2)c(O)c1C=Nc1cccc(F)c1	0.2	57*	2.4	12	1.8
COc1cc(NC(=O)CN2C3CCC2CC(O)(c2cccnc2)C3)cc(OC)c1 (stereo not drawn)	0.0	49*	0.0	11	0.3
O=c1c2ccccc2nc(-c2ccco2)n1-c1ccccc1	0.4	12	0.2	125*	5.7
SMILES	ABCB1 inh	Avidin fluor	DTT redox prof	GSH fluor	ABCG2 block	others
CN1C(=O)CN=C(c2ccccc2)c2cc([N+](=O)[O-])ccc21	.	7	.	67	0.1
O=C1C(=O)c2ccccc2-c2ccccc21	0.0	10	284.5*	42	8.6	DTT redox conf=0.71*
O=C1NC(=O)C2(Cc3ccccc3N3CCCC32)C(=O)N1 (stereo not drawn)	-0.6	8	5.3	32	-6.0
CCOP(=O)(OCC)C(O)c1cccnc1 (stereo not drawn)	.	81*	.	.	.
Cc1cccc(N2C(=O)NC(=O)/C(=C\c3cccn3-c3ccc(Cl)cc3)C2=O)c1	0.7	402*	6.0	12	2.5
CN1CCc2nc(SCc3cccc(Br)c3)c(C#N)cc2C1	.	7	.	.	.
CCC(=NCc1cccnc1)c1c(O)n(C2CCCCC2)c(=O)[nH]c1=O	-3.0	0	1.6	27	-2.2
O=c1[nH]c(=O)n(C2CCCCC2)c(O)c1C1NCCc2ccccc21 (stereo not drawn)	-1.1	6	-0.9	261*	-3.3
Oc1ccc2c3c1O[C@H]1c4oc5ccccc5c4C[C@@]4(O)[C@@H](C2)N(CC2CC2)CC[C@]314	.	8	.	.	.
